# Screening results (PubChem BioAssay)
# Shown are actives, neighbours in structure and some others; about 3.6% of the full set was active somewhere.
# HIF activator: HIF pathway transcriptional activation; U2OS HRE-luciferase reporter, luminescence; normalized: DMSO 0%, desferrioxamine 100%; 300,000 tested, 0.32% active; activation, % at 7.5 µM (by protocol);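 active = mean activation of at least 10% of the iron chelator positive control signal, with at least half of replicates also reaching 10%; inconclusive = mean and replicate majority disagree about reaching 10%; inactive = mean and most replicates under 10%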
# PfHsp90 yeast 2: inhibits growth of yeast expressing Plasmodium falciparum Hsp90 | 310,000 tested, 0.32% active | inhibition, % at 9.4 µM | S. cerevisiae expressing PfHsp90, BacTiter-Glo ATP, 48 h; yeast lacking PDR1 and PDR3 efflux regulators;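 active = every replicate shows inhibition above about 80%, whatever the replicate mean, limit read from the data; inconclusive = mean inhibition reaches the set limit but some replicate falls short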
# Beta apoptosis: beta cell apoptosis inhibition; INS-1E cytokine-induced death, ATP luminescence, 48 h; percent of positive-control rescue, neutral wells zero; AID 435005; protection from apoptosis, % (test concentration not listed); 300,000 tested, 0.8% active;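 active = Every replicate reaches about 75%, or at least half do and their mean reaches it too, limit read from the data; inconclusive = At least half of replicates reach the limit but their mean does not; inactive = Under half of replicates reach the limit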;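 note: higher means more ATP so stronger rescue from cytokine killing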
# CSC inhib: blocks cancer stem cells; cancer stem cell-like cells viability, luminescence; inhibition, % at 7.5 µM; 300,000 tested, 1.1% active; in the data active = inhibition above about 75%; inconclusive = no clear call, values can overlap the other calls; tested in HMLE shEcad cells
# T cruzi inh: blocks replication of Trypanosoma cruzi; T. cruzi beta-gal in NIH3T3, luminescence, 90 h; 300,000 tested, 1.4% active; inhibition, % (no concentration beside the values); AID 1885;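 active = mean inhibition across valid replicates above about 55%, limit read from the data; inconclusive = mean below that limit but half or more replicates reach it; inactive = mean below it, under half of replicates reach it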;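 note: signal also drops with host cell toxicity which is not excluded here; higher percent means less beta-gal luminescence so fewer parasites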
#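 System: Mouse NIH/3T3 fibroblasts infected with β-gal-expressing T. cruzi Tulahuen C4 | Quantity: NIH/3T3 cells, 5,000 per well | Reagent: 5000 reporter trypomastigotes per well | Dosing: Compound pinned at 50 nL/well, DMSO | Schedule: 3 h host attachment, then at least 90 h co-culture | Detection: GalScreen luminescence, 60 min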
# SKKanGAS inh: SKKanGAS growth inhibition | S. pyogenes SKKanGAS, kanamycin growth, BacTiter-Glo, 6 h | inhibition, % at 7.5 µM | 300,000 tested, 1.3% active | AID 1662;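 active = mean replicate score, as percent of positive control median, at least 50; inconclusive = mean below 50 but one replicate at or above 50; inactive = mean and every replicate below 50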;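 note: strain carries kanamycin resistance gene driven by streptokinase promoter and grows in 40 µg/ml kanamycin; loss of luminescence reflects streptokinase promoter inhibition or plain growth inhibition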
# A number is an active result; 0 = inactive; ? = inconclusive; - = no result shown.
SMILES,HIF activator,PfHsp90 yeast 2,Beta apoptosis,CSC inhib,T cruzi inh,SKKanGAS inh
COc1ccc(-c2cc(C3CCN(c4cc(Cl)nc(N)n4)CC3)[nH]n2)cc1,0,0,0,0,0,0
Oc1c(C(Nc2ccccn2)c2ccccn2)ccc2cccnc12 (centres undefined),14,0,87,0,55,72
COc1ccc(CN2C(=O)c3ccccc3C(/C=N\OCc3ccc(C)cc3)C2=O)cc1 (centres undefined),0,-,-,0,0,106
CCOc1ccc(N=Cc2c(C)[nH]n(-c3nc4ccccc4[nH]3)c2=O)cc1,0,?,114,118,0,0
O=C(NCc1ccc(F)cc1)C1(S(=O)(=O)c2ccc(Cl)cc2)CC1,0,0,0,-,0,0
COC(=O)c1ccc(-c2ccc(/C=N/NC(=O)Cc3nnc(N)s3)o2)cc1,0,0,0,0,0,0
C=CCOC(=O)C1=C(C)NC(=S)NC1/C=C/c1ccccc1 (centres undefined),0,0,0,-,0,0
COc1ccc(CNC[C@@H](CCCCN(C)Cc2ccc(OC)cc2)N2C[C@H](c3ccccc3)N(CCc3ccc(Cl)c(Cl)c3)C(=O)C2=O)cc1,0,0,99,107,0,0
CON(C)C(=O)/C=C/c1ccc([B-](F)(F)F)cc1,-,0,-,-,-,-
S=C(Nc1ccc2cn[nH]c2c1)Nc1ccccc1Cl,10.6,0,0,0,0,0
COc1ccc(C2CC(c3ccc4ccccc4c3)=NN2C(=O)CNC2CCCCC2)cc1 (centres undefined),0,0,0,0,80,0
Cc1ccc(O)c(C2=NNC(c3ccc(Cl)cc3)C2)c1 (centres undefined),0,0,0,0,0,57
Cc1ccccc1NS(=O)(=O)c1ccc(C)c(C(=O)N2CCOCC2)c1,0,0,-,0,0,52
O=C(CSc1nc2ccccc2c(=O)n1-c1ccccc1)N/N=C/C=C/c1ccccc1[N+](=O)[O-],0,0,0,77.6,0,0
CCN(c1ccccc1)S(=O)(=O)c1cc(NC(=O)CN2CCN(C)CC2)ccc1Cl,-,-,0,0,-,-
CCCn1c(NC(=O)c2cccc(S(=O)(=O)N3CCCC3)c2)nc2ccccc21,0,0,0,-,0,64
Cn1c(N)c(N=O)c(=O)n(C)c1=S,-,0,-,-,-,-
COc1ccc(-c2cc([C@H]3[C@@H]4C=CCC[C@@]4(C)C(=O)N3Cc3ccccc3)ccc2F)cc1OC,0,0,0,91,0,0
Cc1c(C(=O)N2CCC(Cc3ccccc3)CC2)sc2ncnc(N3CCC(C)CC3)c12,0,0,0,0,72,56
CCOc1ccc(C(NC(=O)c2ccco2)c2ccc(OC)c(OC)c2)cc1 (centres undefined),0,0,0,0,0,0
CC(OC(=O)Nc1ccccc1)C(=O)OC1CCCCC1 (centres undefined),-,0,-,-,-,-
O=C(NNC(=O)c1ccccc1O)c1ccc(Cl)c(S(=O)(=O)N2CCc3ccccc32)c1,0,0,83,0,0,0
O=[N+]([O-])c1ccc(O)c(C=Nc2ccc3c(c2)OCO3)c1,0,0,0,0,0,0
Cc1ccc2nc(-c3cccc(-c4cccc(Cl)c4)c3)c(NCc3ccccc3)n2c1,0,0,94,?,0,0
C[C@@H]1CN([C@@H](C)CO)C(=O)c2cc(NS(=O)(=O)c3cccs3)ccc2O[C@H]1CN(C)Cc1ccc(C(F)(F)F)cc1,-,0,0,0,-,-
SMILES,HIF activator,PfHsp90 yeast 2,Beta apoptosis,CSC inhib,T cruzi inh,SKKanGAS inh
c1ccc(CNc2ncnc3ccccc23)cc1,0,0,0,0,0,0
CC1(C)Cc2ccccc2C(CSc2ccccc2C(=O)O)=N1,0,0,0,76,0,0
CC(C)N(Cc1ccccc1)C(=O)COC(=O)c1c(F)cccc1F,-,-,0,0,-,-
CC1CCC(C(=O)c2c(O)c3ccccc3oc2=O)CC1 (centres undefined),0,0,0,0,0,53
Cc1ccc(NC(=O)c2cc(N3C(=O)C=CC3=O)ccc2N2CCOCC2)cc1,0,106,-,-,59,0
Cc1ccc(/C=N/NC(=O)c2ccc3c(c2)OCCO3)s1,0,0,0,92,0,0
NCCCn1c(C(=O)c2ccc(Cl)cc2)c2ccc([N+](=O)[O-])cc2[n+]1[O-],0,0,0,0,0,0
NNC(=O)C(Cc1cnc[nH]1)NC(=O)OCc1ccccc1 (centres undefined),0,0,-,0,0,0
C=CCn1c(SCc2ccc(F)cc2)nnc1-c1sc2nc(C)cc(C)c2c1N,0,0,0,0,63,0
O=[N+]([O-])c1ccc(S(=O)(=O)N2CCN(C3CCN(Cc4ccccc4)CC3)CC2)cc1,0,0,0,0,?,0
Cc1nnc(NC(=O)C2CCN(S(=O)(=O)c3cc([N+](=O)[O-])ccc3Cl)CC2)o1,-,0,0,-,-,-
COc1ccc(/C=C2\SC(=O)N(CCC(=O)N(C)C3CCS(=O)(=O)C3)C2=O)cc1 (centres undefined),64,0,0,0,0,0
C=CCNC(=O)CSc1nc2ccccc2c(=O)n1CCc1ccc(OC)c(OC)c1,0,0,0,0,0,0
CCOC(=O)CC(NC(=O)CCS(=O)(=O)c1ccc2c(c1)n(C)c(=O)c(=O)n2C)c1ccc(C)cc1 (centres undefined),0,0,0,0,0,58.9
COc1ccc(NC(=O)CN(C)C(=O)c2sc3cc(Cl)ccc3c2Cl)cc1,0,-,-,0,0,0
Cc1sc2ncnc(NCC(O)c3ccccc3)c2c1C (centres undefined),0,0,88,0,0,0
COc1ccc([C@H]2CC(=O)C=C(c3cc4ccccc4s3)C2)cc1OC,-,0,0,0,-,-
CCc1ccc(-c2cc(C(F)(F)F)n3nc(C(=O)Nc4c(C)nn(Cc5ccccc5Cl)c4C)cc3n2)s1,0,-,0,-,0,0
CCC(C)N(C(=O)CSc1nc(C)nc2ccccc12)C1CCS(=O)(=O)C1 (centres undefined),-,-,0,-,-,-
O=C(c1c[nH]c(C(=O)N2CCN(c3ccccc3F)CC2)c1)c1cccc(Cl)c1Cl,0,0,-,-,60,0
CC(C)N(C(=S)Nc1ccc(S(=O)(=O)N2CCOCC2)cc1)c1ccccc1,-,-,0,0,-,-
Cc1cccc2cc(CNCc3ccccc3)c(Cl)nc12,0,0,0,0,0,0
NS(=O)(=O)c1ccc(CCNC(=O)CC(NC(=O)c2ccccc2Cl)c2ccccc2)cc1 (centres undefined),0,0,0,0,0,0
CN(C(=O)COC(=O)/C=C/c1cccs1)c1c(N)n(Cc2ccccc2)c(=O)[nH]c1=O,0,0,0,0,0,0
O=C(Nc1nc(-c2ccccc2)c(-c2ccccc2)o1)c1ccc(F)cc1,0,105,0,0,0,101
COc1ccc(S(=O)(=O)Nc2cc3c4c(oc3c3ccccc23)CC(C)(C)CC4=O)cc1,0,-,0,0,0,53
Cc1sc2ncnc(NCc3cccs3)c2c1C,0,-,101,0,0,0
COc1ccc(NC(=O)c2cc3ccccc3cc2O)cc1,0,0,0,87,0,0
S=C(Nc1ccc2cn[nH]c2c1)Nc1ccc(Cl)cc1Cl,0,0,0,0,0,0
CCC(=O)Nc1ccc(C(=O)CN2C(=O)NC3(CCOc4ccccc43)C2=O)cc1 (centres undefined),-,0,0,-,-,-
